This test has as its target Diacylglycerol lipase-beta (Mus musculus) (UniProt Q91WC9). Put plainly: DAGLb inhibitors by competitive gel ABPP, late-stage follow-up, biochemical, in-gel fluorescence, HEK293T membranes, overexpressed mouse DAGLb, set 1 (AID 602302). Conditions: HEK293T membrane overexpressing mouse DAGLb, at 0.1 µM, active compounds read high. In short, it runs like this:
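Buffer or medium – Dulbecco's PBS (DPBS) · Test system – membrane proteome of transiently transfected HEK293T cells, overexpressed mouse DAGLb · Quantity – membrane protein at 0.3 mg/mL · Doses – single compound dose of 100 nM (0.1 µM) final · Timing – 30 min compound plus 30 min probe, 37 °C · Reagent – fluorescent probe HT-01 at 1 µM final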

Active and inactive are the calls of the source.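 How the source made its calls: active means inhibition of diacylglycerol lipase beta of at least 50% in a gel probe-labeling test; inactive means inhibition under 50%.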

Diacylglycerol lipase-beta (Mus musculus), sequence (Q91WC9 whole entry, looked up): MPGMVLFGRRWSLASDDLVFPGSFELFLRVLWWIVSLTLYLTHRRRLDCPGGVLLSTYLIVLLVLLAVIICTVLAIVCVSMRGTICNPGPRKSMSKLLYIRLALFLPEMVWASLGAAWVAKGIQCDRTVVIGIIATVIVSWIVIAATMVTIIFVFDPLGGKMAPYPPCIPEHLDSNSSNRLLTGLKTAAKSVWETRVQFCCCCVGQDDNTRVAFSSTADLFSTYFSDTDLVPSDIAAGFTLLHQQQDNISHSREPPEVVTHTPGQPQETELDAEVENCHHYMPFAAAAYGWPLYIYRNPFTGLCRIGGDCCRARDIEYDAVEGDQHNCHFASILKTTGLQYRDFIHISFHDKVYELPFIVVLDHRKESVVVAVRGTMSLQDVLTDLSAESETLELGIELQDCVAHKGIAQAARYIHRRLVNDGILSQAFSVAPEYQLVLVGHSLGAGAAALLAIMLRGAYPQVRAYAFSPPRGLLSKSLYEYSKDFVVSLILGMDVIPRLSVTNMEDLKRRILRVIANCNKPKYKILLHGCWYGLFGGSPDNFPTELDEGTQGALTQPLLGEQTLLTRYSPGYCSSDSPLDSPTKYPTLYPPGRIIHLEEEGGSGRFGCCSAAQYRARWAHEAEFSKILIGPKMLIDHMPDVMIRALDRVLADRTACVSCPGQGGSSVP

Turning to `O=C(N1CCCCC1Cc1ccccc1)n1ncc(-c2ccc(OC(F)(F)F)cc2)n1` (stereo not given), the inhibition (commonly the drop in the measured response relative to a control, in per cent) is 0% (inactive).
Consider `O=C(N1CCCCC1Cc1ccccc1)n1cc(-c2ccccc2-c2ccccc2)nn1` (stereo not given), for which the inhibition was 18% (inactive).
As for `O=C(N1CCCCC1Cc1ccccc1)n1cc(-c2ccc(-c3ccc(OC(F)(F)F)cc3)cc2)nn1` (stereo not given), the figure is 38% (inactive); as for `CC(C)(C)OC(=O)NCCCCCN(CCc1ccccc1)C(=O)n1cc(-c2ccc(OC(F)(F)F)cc2)nn1`, 73%; as for `O=C(N(CCc1ccccc1)Cc1ccco1)n1cc(-c2ccc(OC(F)(F)F)cc2)nn1`, 71%.
For `O=C(N1CCCCC1Cc1ccccc1)n1cc(-c2ccc(-c3ccccc3Cl)cc2)nn1` (stereo not given), the inhibition is 66%.
Take `O=C(N1CCCCC1Cc1ccccc1)n1cc(-c2ccc(-c3ccoc3)cc2)nn1` (stereo not given): the inhibition is 52%.
As to `COc1ccccc1-c1ccc(-c2cn(C(=O)N3CCCCC3Cc3ccccc3)nn2)cc1` (stereo not given), the inhibition was 55%.
For `O=C(N1CCCCC1Cc1ccccc1)n1cc(-c2cccc(-c3ccccc3)c2)nn1` (stereo not given), the inhibition was 27% (inactive).
As for `O=C(c1ccc(-c2ccc(-c3cn(C(=O)N4CCCCC4Cc4ccccc4)nn3)cc2)cc1)N1CCCCC1` (stereo not given), the figure is 10% (inactive); as for `CC(C)CN(CCc1ccccc1)C(=O)n1cc(-c2ccc(OC(F)(F)F)cc2)nn1`, 70%; as for `O=C(N1CCCCC1Cc1ccccc1)n1cc(-c2ccc(-c3ccc(C(F)(F)F)cc3)cc2)nn1` (stereo not given), 31% (inactive).
`O=C(c1ccc(-c2cn(C(=O)N3CCCCC3Cc3ccccc3)nn2)cc1)N1CCCCC1` (stereo not given): the inhibition is 41% (inactive).
Next, `O=C(N1CCCCC1Cc1ccccc1)n1cc(-c2ccc(-c3ccccc3CO)cc2)nn1` (stereo not given): 67%; `O=C(N1CCCCC1Cc1ccccc1)n1cc(-c2ccc(-c3ccccc3C(F)(F)F)cc2)nn1` (stereo not given): 59%.
As for `O=C(N1CCCCC1Cc1ccccc1)n1ncc(C(O)(c2ccccc2)c2ccccc2)n1` (stereo not given), the inhibition is 9% (inactive).
On to `Cc1ccccc1-c1ccc(-c2cn(C(=O)N3CCCCC3Cc3ccccc3)nn2)cc1` (stereo not given), for which the inhibition is 63%.
Take `O=C(N1CCCCC1Cc1ccccc1)n1cc(-c2ccc(-c3cccc(C(F)(F)F)c3)cc2)nn1` (stereo not given): the inhibition is 44% (inactive).
With `O=C(N1CCCCC1Cc1ccccc1)n1cc(-c2ccc(-c3cccc(CO)c3)cc2)nn1` (stereo not given), the inhibition was 11% (inactive).
As for `O=C(N1CCCCC1Cc1ccccc1)n1cc(-c2ccc(OC(F)(F)F)cc2)nn1` (stereo not given), the figure is 52%.
Regarding `O=C(N1CCCCC1Cc1ccccc1)n1cc(-c2ccc(Br)cc2)nn1` (stereo not given), the inhibition is 68%.
As for `O=C(N1CCCCC1Cc1ccccc1)n1cc(-c2ccc(-c3ccccc3)cc2)nn1` (stereo not given), the figure is 61%; as for `O=C(N1CCCCC1Cc1ccccc1)n1cc(-c2ccc(-c3ccc4c(c3)OCO4)cc2)nn1` (stereo not given), 18% (inactive).
For the compound `O=C(N1CCCCC1Cc1ccccc1)n1cc(-c2cc(F)cc(F)c2)nn1` (stereo not given), the inhibition is 55%.
Consider `O=C(N1CCCCC1Cc1ccccc1)n1cc(-c2ccc(-c3ccccc3OC(F)(F)F)cc2)nn1` (stereo not given), for which the inhibition is 59%.

(Values after PubChem BioAssay AID602302 (The Scripps Research Institute Molecular Screening Center, 2012).)
